# Source: ChEMBL document CHEMBL4715736, “Identification of anticancer agents based on the thieno[2,3-b]pyridine and 1H-pyrazole molecular scaffolds” (2016)
# Legend:
# Format in all cases: functional
# [1] = test system: UACC-62; experiment: Growth inhibition of human UACC-62 cells assessed as cell growth at 100 uM incubated for 48 hrs by sulforhodamine B assay relative to control; conditions: read-out: Activity
# [2] = test system: OVCAR-3; experiment: Growth inhibition of human OVCAR-3 cells assessed as cell growth at 100 uM incubated for 48 hrs by sulforhodamine B assay relative to control; conditions: read-out: Activity
# [3] = test system: KM12; experiment: Growth inhibition of human KM12 cells incubated for 48 hrs by sulforhodamine B assay
# In short: (§1)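 NCI60 panel at the NCI Developmental Therapeutics Program. Only compounds active in the 10 µM screen went to dose-response testing. GI50, the concentration giving 50% of maximal inhibition of proliferation, and TGI, the concentration giving total growth inhibition, were derived from the dose-response curves.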
# [4] = test system: Hs-578T; experiment: Growth inhibition of human Hs-578T cells assessed as cell growth at 0.1 uM incubated for 48 hrs by sulforhodamine B assay relative to control; conditions: read-out: Activity
# [5] = test system: NCI-H460; experiment: Growth inhibition of human NCI-H460 cells assessed as cell growth at 0.01 uM incubated for 48 hrs by sulforhodamine B assay relative to control; conditions: read-out: Activity
# [6] = test system: MDA-MB-435; experiment: Growth inhibition of human MDA-MB-435 cells assessed as cell growth at 1 uM incubated for 48 hrs by sulforhodamine B assay relative to control; conditions: read-out: Activity
# [7] = test system: ACHN; experiment: Growth inhibition of human ACHN cells incubated for 48 hrs by sulforhodamine B assay; conditions: for CC50: read-out: LC50 (the source's name)
# In short: (§2)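 NCI Developmental Therapeutics Program NCI60 panel. Compounds that were active in the 10 µM one-dose screen went on to dose–response testing. Growth at each concentration is expressed relative to untreated control (100%). GI50 (concentration giving 50% of maximal inhibition of proliferation) and TGI (concentration giving total growth inhibition) were derived from the curves.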
# [8] = test system: IGROV-1; experiment: Growth inhibition of human IGROV-1 cells assessed as cell growth at 0.1 uM incubated for 48 hrs by sulforhodamine B assay relative to control; conditions: read-out: Activity
# [9] = test system: OVCAR-8; experiment: Growth inhibition of human OVCAR-8 cells assessed as cell growth at 1 uM incubated for 48 hrs by sulforhodamine B assay relative to control; conditions: read-out: Activity
# [10] = test system: RPMI-8226; experiment: Growth inhibition of human RPMI-8226 cells assessed as cell growth at 1 uM incubated for 48 hrs by sulforhodamine B assay relative to control; conditions: read-out: Activity
# [11] = test system: DU-145; experiment: Growth inhibition of human DU-145 cells incubated for 48 hrs by sulforhodamine B assay; conditions: for CC50: read-out: LC50 (the source's name); in short: as §2
# [12] = test system: MDA-MB-468; experiment: Growth inhibition of human MDA-MB-468 cells assessed as cell growth at 100 uM incubated for 48 hrs by sulforhodamine B assay relative to control; conditions: read-out: Activity
# [13] = test system: A549; experiment: Growth inhibition of human A549/ATCC cells assessed as cell growth at 100 uM incubated for 48 hrs by sulforhodamine B assay relative to control; conditions: read-out: Activity; in short: as §2
# [14] = test system: M14; experiment: Growth inhibition of human M14 cells assessed as cell growth at 1 uM incubated for 48 hrs by sulforhodamine B assay relative to control; conditions: read-out: Activity
# [15] = test system: MCF7; experiment: Growth inhibition of human MCF7 cells incubated for 48 hrs by sulforhodamine B assay; conditions: for CC50: read-out: LC50 (the source's name); in short: as §1
# [16] = test system: SF-268; experiment: Growth inhibition of human SF-268 cells assessed as cell growth at 0.1 uM incubated for 48 hrs by sulforhodamine B assay relative to control; conditions: read-out: Activity
# [17] = test system: MDA-MB-435; experiment: Growth inhibition of human MDA-MB-435 cells assessed as cell growth at 100 uM incubated for 48 hrs by sulforhodamine B assay relative to control; conditions: read-out: Activity
# [18] = test system: HCT-15; experiment: Growth inhibition of human HCT-15 cells assessed as cell growth at 100 uM incubated for 48 hrs by sulforhodamine B assay relative to control; conditions: read-out: Activity
# [19] = test system: SNB-75; experiment: Growth inhibition of human SNB-75 cells assessed as cell growth at 100 uM incubated for 48 hrs by sulforhodamine B assay relative to control; conditions: read-out: Activity
# [20] = test system: SNB-19; experiment: Growth inhibition of human SNB-19 cells assessed as cell growth at 100 uM incubated for 48 hrs by sulforhodamine B assay relative to control; conditions: read-out: Activity
# [21] = test system: SW-620; experiment: Growth inhibition of human SW-620 cells assessed as cell growth at 1 uM incubated for 48 hrs by sulforhodamine B assay relative to control; conditions: read-out: Activity
# [22] = test system: HCT-15; experiment: Growth inhibition of human HCT-15 cells assessed as cell growth at 1 uM incubated for 48 hrs by sulforhodamine B assay relative to control; conditions: read-out: Activity
# [23] = test system: SK-MEL-2; experiment: Growth inhibition of human SK-MEL-2 cells incubated for 48 hrs by sulforhodamine B assay
# In short: (§3)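 NCI DTP 60-line human tumour panel. Dose-response curves were run only for ligands active in the initial 10 µM screen. GI50 (concentration giving 50% of maximal inhibition of proliferation) and TGI (concentration giving total growth inhibition) were derived from these curves.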
# [24] = test system: CAKI-1; experiment: Growth inhibition of human CAKI-1 cells incubated for 48 hrs by sulforhodamine B assay; conditions: for CC50: read-out: LC50 (the source's name); in short: as §2
# [25] = test system: SN12C; experiment: Growth inhibition of human SN12C cells assessed as cell growth at 100 uM incubated for 48 hrs by sulforhodamine B assay relative to control; conditions: read-out: Activity
# [26] = test system: SR; experiment: Growth inhibition of human SR cells incubated for 48 hrs by sulforhodamine B assay; in short: as §3
# [27] = test system: UACC-62; experiment: Growth inhibition of human UACC-62 cells incubated for 48 hrs by sulforhodamine B assay; in short: as §3
# [28] = test system: K562; experiment: Growth inhibition of human K562 cells assessed as cell growth at 0.1 uM incubated for 48 hrs by sulforhodamine B assay relative to control; conditions: read-out: Activity
# [29] = test system: COLO 205; experiment: Growth inhibition of human COLO 205 cells incubated for 48 hrs by sulforhodamine B assay; in short: as §2
# [30] = test system: SNB-19; experiment: Growth inhibition of human SNB-19 cells assessed as cell growth at 0.01 uM incubated for 48 hrs by sulforhodamine B assay relative to control; conditions: read-out: Activity
# [31] = test system: SR; experiment: Growth inhibition of human SR cells assessed as cell growth at 0.01 uM incubated for 48 hrs by sulforhodamine B assay relative to control; conditions: read-out: Activity
# [32] = test system: BT-549; experiment: Growth inhibition of human BT-549 cells assessed as cell growth at 1 uM incubated for 48 hrs by sulforhodamine B assay relative to control; conditions: read-out: Activity
# [33] = test system: A549; experiment: Growth inhibition of human A549/ATCC cells incubated for 48 hrs by sulforhodamine B assay; conditions: for CC50: read-out: LC50 (the source's name); in short: as §2
# [34] = test system: ACHN; experiment: Growth inhibition of human ACHN cells assessed as cell growth at 0.1 uM incubated for 48 hrs by sulforhodamine B assay relative to control; conditions: read-out: Activity
# [35] = test system: RXF 393; experiment: Growth inhibition of human RXF 393 cells assessed as cell growth at 1 uM incubated for 48 hrs by sulforhodamine B assay relative to control; conditions: read-out: Activity
structure (smiles),measurement,setting,value
Cc1cc(C)c(NC(=O)c2sc3nc4c(cc3c2N)CN(Cc2ccccc2)CC4)c(C)c1,growth at 100 µM,[1],-22%
same,growth at 100 µM,[2],-47%
same,GI50,[3],3.26 µM
same,LC50,[3],> 100 µM
same,TGI,[3],43.1 µM
same,growth at 0.1 µM,[4],91%
same,growth at 0.01 µM,[5],99%
same,growth at 1 µM,[6],20%
same,GI50,[7],6.31 µM
same,TGI,[7],> 100 µM
same,CC50,[7],> 100 µM
same,growth at 0.1 µM,[8],94%
same,growth at 1 µM,[9],91%
same,growth at 1 µM,[10],87%
same,GI50,[11],2.62 µM
same,TGI,[11],7.65 µM
same,CC50,[11],> 100 µM
same,growth at 100 µM,[12],-1%
same,growth at 100 µM,[13],13%
same,growth at 1 µM,[14],78%
same,GI50,[15],1.61 µM
same,TGI,[15],32.2 µM
same,CC50,[15],> 100 µM
same,growth at 0.1 µM,[16],100%
same,growth at 100 µM,[17],-58%
same,growth at 100 µM,[18],4%
same,growth at 100 µM,[19],-9%
same,growth at 100 µM,[20],25%
same,growth at 1 µM,[21],76%
same,growth at 1 µM,[22],68%
same,GI50,[23],5.59 µM
same,LC50,[23],> 100 µM
same,TGI,[23],> 100 µM
same,GI50,[24],2.81 µM
same,TGI,[24],> 100 µM
same,CC50,[24],> 100 µM
same,growth at 100 µM,[25],12%
same,GI50,[26],1.83 µM
same,LC50,[26],> 100 µM
same,TGI,[26],10.7 µM
same,GI50,[27],3.9 µM
same,LC50,[27],> 100 µM
same,TGI,[27],42.4 µM
same,growth at 0.1 µM,[28],105%
same,GI50,[29],2.98 µM
same,LC50 (concentration killing 50% of cells),[29],68.8 µM
same,TGI,[29],10.1 µM
same,growth at 0.01 µM,[30],98%
same,growth at 0.01 µM,[31],100%
same,growth at 1 µM,[32],81%
same,GI50,[33],4.11 µM
same,TGI,[33],> 100 µM
same,CC50,[33],> 100 µM
same,growth at 0.1 µM,[34],100%
same,growth at 1 µM,[35],78%
COc1cccc(NC(=O)c2sc3nc4c(cc3c2N)CN(Cc2ccccc2)CC4)c1,growth at 100 µM,[1],-34%
same,growth at 100 µM,[2],-60%
same,GI50,[3],11.8 µM
same,LC50,[3],> 100 µM
same,TGI,[3],40.3 µM
same,growth at 0.1 µM,[4],92%
same,growth at 0.01 µM,[5],101%
same,growth at 1 µM,[6],4%
same,GI50,[7],3.46 µM
same,TGI,[7],64.5 µM
same,CC50,[7],> 100 µM
same,growth at 0.1 µM,[8],102%
same,growth at 1 µM,[9],90%
same,growth at 1 µM,[10],84%
same,GI50,[11],5.22 µM
same,TGI,[11],22.2 µM
same,CC50,[11],76.3 µM
same,growth at 100 µM,[12],-8%
same,growth at 100 µM,[13],-8%
same,growth at 1 µM,[14],57%
same,GI50,[15],0.62 µM
same,TGI,[15],> 100 µM
same,CC50,[15],> 100 µM
same,growth at 0.1 µM,[16],100%
same,growth at 100 µM,[17],-74%
same,growth at 100 µM,[18],6%
same,growth at 100 µM,[19],-61%
same,growth at 100 µM,[20],14%
same,growth at 1 µM,[21],57%
same,growth at 1 µM,[22],49%
same,GI50,[23],10.3 µM
same,LC50,[23],> 100 µM
same,TGI,[23],44.5 µM
same,GI50,[24],11.7 µM
same,TGI,[24],> 100 µM
same,CC50,[24],> 100 µM
same,growth at 100 µM,[25],16%
same,GI50,[26],0.453 µM
same,LC50,[26],> 100 µM
same,TGI,[26],47.7 µM
same,GI50,[27],1.92 µM
same,LC50,[27],> 100 µM
same,TGI,[27],29.8 µM
same,growth at 0.1 µM,[28],101%
same,GI50,[29],7.55 µM
same,LC50 (concentration killing 50% of cells),[29],> 100 µM
same,TGI,[29],54.5 µM
same,growth at 0.01 µM,[30],98%
same,growth at 0.01 µM,[31],100%
same,growth at 1 µM,[32],72%
same,GI50,[33],3.79 µM
same,TGI,[33],53.8 µM
same,CC50,[33],> 100 µM
same,growth at 0.1 µM,[34],101%
same,growth at 1 µM,[35],84%
